From ChEMBL document CHEMBL3286368, “Delayed and Prolonged Histone Hyperacetylation with a Selective HDAC1/HDAC2 Inhibitor” (ACS Med Chem Lett, 2014)

Tests used:
[1] = Cmax in CD1 nu/nu mouse xenografted with human HCT116 cells at 50 mg/kg, po qd for 3 weeks; assay type: ADME, organism-based, HCT-116; set-up: dose 50 mg/kg, route oral; conditions: in vivo
How it was run: (§1)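 HCT116 cells (5 × 10^6 per mouse) injected subcutaneously into the right flank of CD1 nu/nu mice. Once tumors reached ~325 mm3, mice were randomized into groups of 12 and dosed orally for 21 days, once daily (qd) or biweekly (biw). Vehicle was 40% v/v PEG-400 plus 25% w/v HPβCD at 20 μL/g.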

[2] = Plasma protein binding in rhesus monkey at 2 uM; assay type: ADME, cell-free, Macaca mulatta; conditions: read-out: PPB (converted)
How it was run: (§2)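 Plasma protein binding measured in mouse, rat, dog and monkey plasma at 2 μM compound.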

Mus musculus [3] = assay: Inhibition of HDAC in CD1 nu/nu mouse tumor xenografted with human HCT116 cells assessed as plasma drug level causing increase in H2BK5 acetylation at 200 mg/kg, po qd after 8 hrs by ELISA; assay type: functional, HCT-116
[4] = Plasma protein binding in Sprague-Dawley rat at 2 uM; assay type: ADME, cell-free; conditions: read-out: PPB (converted); how it was run: as §2
Mus musculus [5] = assay: Dose normalized AUC in CD-1 mouse at 10 mg/kg, po; assay type: ADME, organism-based; set-up: dose 10 mg/kg, route oral; conditions: in vivo
Mus musculus [6] = assay: Unbound Cmax in 3 week po dosed CD1 nu/nu mouse xenografted with human HCT116 cells; assay type: ADME, organism-based, HCT-116; conditions: in vivo, 504 h
[7] = Half life in beagle dog at 0.5 mg/kg, iv; assay type: ADME, organism-based, Canis lupus familiaris; set-up: dose 0.5 mg/kg, route intravenous; conditions: in vivo
How it was run: (§3)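 Intravenous dosing at 5 (mouse), 2 (rat), 0.5 (dog) and 0.5 (monkey) mg/kg. Plasma clearance, steady-state volume of distribution and half-life derived from the plasma profile.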

[8] = Cmax in CD1 nu/nu mouse xenografted with human HCT116 cells at 525 mg/kg, po administered biweekly for 3 weeks; assay type: ADME, organism-based, HCT-116; set-up: dose 525 mg/kg, route oral; conditions: in vivo; how it was run: as §1
Mus musculus [9] = assay: Inhibition of HDAC in CD1 nu/nu mouse tumor xenografted with human HCT116 cells assessed as plasma drug level causing increase in H2BK5 acetylation at 200 mg/kg, po qd after 1 hr by ELISA; assay type: functional, HCT-116
[10] = Plasma clearance in Sprague-Dawley rat at 2 mg/kg, iv; assay type: ADME, organism-based; set-up: dose 2 mg/kg, route intravenous; how it was run: as §3
HCT-116 = assay: cells; assay type: functional, Homo sapiens
[11] = Cmax in CD1 nu/nu mouse xenografted with human HCT116 cells at 200 mg/kg, po qd for 3 weeks; assay type: ADME, organism-based, HCT-116; set-up: dose 200 mg/kg, route oral; conditions: in vivo; how it was run: as §1
Mus musculus [12] = assay: Inhibition of HDAC in CD1 nu/nu mouse tumor xenografted with human HCT116 cells assessed as plasma drug level causing increase in H2BK5 acetylation at 100 mg/kg, po bid after 24 hrs by ELISA; assay type: functional, HCT-116
[13] = Plasma clearance in CD-1 mouse at 5 mg/kg, iv; assay type: ADME, organism-based; set-up: dose 5 mg/kg, route intravenous; how it was run: as §3
Mus musculus [14] = assay: Inhibition of HDAC in CD1 nu/nu mouse tumor xenografted with human HCT116 cells assessed as plasma drug level causing increase in H2BK5 acetylation at 67 mg/kg, po tid after 24 hrs by ELISA; assay type: functional, HCT-116
[15] = Drug metabolism in rat hepatocytes; assay type: ADME, cell-based, Hepatocyte
[16] = AUC (0 to 24 hrs) in CD1 nu/nu mouse xenografted with human HCT116 cells at 200 mg/kg, po qd for 3 weeks; assay type: ADME, organism-based, HCT-116; set-up: time < 24 hr, dose 200 mg/kg, route oral; conditions: in vivo
How it was run: (§4)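 HCT116 cells (5 × 10^6/mouse) injected sc into right flank of CD1 nu/nu mice; at ~325 mm3 tumors, randomized into groups of 12. Oral dosing 21 days, once daily or biweekly, in 40% v/v PEG-400 and 25% w/v HPβCD at 20 μL/g. […] Tumor size by caliper.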

[17] = Plasma protein binding in beagle dog at 2 uM; assay type: ADME, cell-free, Canis lupus familiaris; conditions: read-out: PPB (converted); how it was run: as §2
Rattus norvegicus = assay: Dose normalized AUC in Sprague-Dawley rat at 4 mg/kg, po; assay type: ADME, organism-based; set-up: dose 4 mg/kg, route oral; conditions: in vivo
How it was run: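 Oral exposure, dose-normalized (μM·h·kg/mg), from a PK study also run with iv dosing (rat 2 mg/kg iv, 4 mg/kg po; monkey 0.5 mg/kg iv, 1 mg/kg po). Plasma clearance, Vdss, half-life and oral bioavailability also derived.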

[18] = Half life in Sprague-Dawley rat at 2 mg/kg, iv; assay type: ADME, organism-based; set-up: dose 2 mg/kg, route intravenous; conditions: in vivo; how it was run: as §3
[19] = Oral bioavailability in Sprague-Dawley rat at 4 mg/kg; assay type: ADME, organism-based; conditions: in vivo
Mus musculus [20] = assay: Inhibition of HDAC in CD1 nu/nu mouse tumor xenografted with human HCT116 cells assessed as plasma drug level causing increase in H2BK5 acetylation at 200 mg/kg, po qd after 72 hrs by ELISA; assay type: functional, HCT-116
[21] = AUC (0 to 24 hrs) in CD1 nu/nu mouse xenografted with human HCT116 cells at 150 mg/kg, po qd for 3 weeks; assay type: ADME, organism-based, HCT-116; set-up: time < 24 hr, dose 150 mg/kg, route oral; conditions: in vivo; how it was run: as §4
[22] = Half life in CD-1 mouse at 5 mg/kg, iv; assay type: ADME, organism-based; set-up: dose 5 mg/kg, route intravenous; conditions: in vivo; how it was run: as §3
in vivo = conditions: CD1 nu/nu, mouse, po, 875 mg/kg
Mus musculus [23] = assay: Inhibition of HDAC in CD1 nu/nu mouse tumor xenografted with human HCT116 cells assessed as plasma drug level causing increase in H2BK5 acetylation at 67 mg/kg, po tid after 72 hrs by ELISA; assay type: functional, HCT-116
Mus musculus [24] = assay: Inhibition of HDAC in CD1 nu/nu mouse tumor xenografted with human HCT116 cells assessed as plasma drug level causing increase in H2BK5 acetylation at 100 mg/kg, po bid after 48 hrs by ELISA; assay type: functional, HCT-116
Mus musculus [25] = assay: Inhibition of HDAC in CD1 nu/nu mouse tumor xenografted with human HCT116 cells assessed as plasma drug level causing increase in H2BK5 acetylation at 67 mg/kg, po tid after 4 hrs by ELISA; assay type: functional, HCT-116
Mus musculus [26] = assay: Inhibition of HDAC in CD1 nu/nu mouse tumor xenografted with human HCT116 cells assessed as plasma drug level causing increase in H2BK5 acetylation at 200 mg/kg, po qd after 24 hrs by ELISA; assay type: functional, HCT-116
[27] = Oral bioavailability in rhesus monkey at 1 mg/kg; assay type: ADME, organism-based, Macaca mulatta; conditions: in vivo
[28] = Drug metabolism in dog hepatocytes assessed as hydrolysis of oxazolidinone group; assay type: ADME, cell-based, Canis lupus familiaris, Hepatocyte
[29] = Plasma clearance in rhesus monkey at 0.5 mg/kg, iv; assay type: ADME, organism-based, Macaca mulatta; set-up: dose 0.5 mg/kg, route intravenous; how it was run: as §3
[30] = Plasma protein binding in CD-1 mouse at 2 uM; assay type: ADME, cell-free; conditions: read-out: PPB (converted); how it was run: as §2
[31] = Cmax in CD1 nu/nu mouse xenografted with human HCT116 cells at 875 mg/kg, po administered biweekly for 3 weeks; assay type: ADME, organism-based, HCT-116; set-up: dose 875 mg/kg, route oral; conditions: in vivo; how it was run: as §1

For `Nc1ccc(-c2cccs2)cc1NC(=O)c1ccc(N2CCC3(CC2)CNC(=O)O3)nc1`, the Cmax [1] was 3.5 µM, the fraction unbound at 2 µM [2] was 0.016 and the INH (Mus musculus [3]) was 9.5 µM. For the same compound, the fraction unbound at 2 µM [4] was 0.002, the AUC/dose (Mus musculus [5]) was 1.1 µM·kg·h/mg and the fCmax (Mus musculus [6]) was 240 nM. The half-life [7] was 1.4 h, the Cmax [8] was 56.8 µM and the INH (Mus musculus [9]) was 11.9 µM. For the same compound, the clearance [10] was 3.6 mL/min/kg, the GI25 (HCT-116) was 50 nM and the GI75 (HCT-116) was 188 nM. For the same compound, the GI90 (HCT-116) was 367 nM, the Cmax [11] was 40.4 µM and the INH (Mus musculus [12]) was 0.4 µM. The clearance [13] was 27 mL/min/kg, the INH (Mus musculus [14]) was 1.5 µM and the Drug metabolism [15] was “metabolite_notdetected”. For the same compound, the AUC at 24 h [16] was 371 µM·h, the fraction unbound at 2 µM [17] was 0.024 and the AUC/dose (Rattus norvegicus) was 3 µM·kg·h/mg. It also gave a half-life [18] of 4.2 h, a bioavailability [19] of 28% and an INH (Mus musculus [20]) of 0.3 µM. The AUC at 24 h [21] was 208 µM·h, the half-life [22] was 2 h and the concentration at 24 h (in vivo) was 19.3 µM. For the same compound, the INH (Mus musculus [23]) was 0.3 µM, the INH (Mus musculus [24]) was 0.3 µM and the INH (Mus musculus [25]) was 13.8 µM. The INH (Mus musculus [26]) was 0.2 µM, the bioavailability [27] was 100% and the Drug metabolism [28] was “metabolite_notdetected”. The clearance [29] was 27 mL/min/kg, the fraction unbound at 2 µM [30] was 0.015 and the Cmax [31] was 56.4 µM.
